The values that follow come from ChEMBL document CHEMBL1629441, “Synthesis, in vitro and in vivo biological evaluation, and comprehensive understanding of structure-activity relationships of dipeptidyl boronic acid proteasome inhibitors constructed from β-amino acids” (J Med Chem, 2010).

Molecules are shown by their SMILES.

The first test in a line: Inhibition of human 20S proteasome chymotrypsin-like activity by fluorimetric assay.
Details: not given; call rule not given here
The essentials:
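Human 20S proteasome preincubated with test compound, then Suc-Leu-Leu-Val-Tyr-AMC hydrolysis monitored 1 h at 37 °C by fluorescence (excitation 360 nm, 465 nm). Buffer pH 7.5: 20 mM Tris, 1 mM DTT, 10% glycerol, 0.02% (w/v) SDS; DMSO 3% (v/v) final. IC50 from five concentrations, each in duplicate; bortezomib standard.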
In the case of `O=C(CC(NC(=O)c1ccccc1)c1cccc(Cl)c1)N[C@@H](Cc1cccc(F)c1)B(O)O` (some centres not stated), the IC50 result was “Not Active”.
With `CC(C)C[C@H](NC(=O)CC(NC(=O)C(=O)OC(C)(C)C)c1cccc(F)c1)B(O)O` (some centres not stated), the IC50 result is on record as “Not Active”.
Still for that read-out and setting: with `CC(C)C[C@H](NC(=O)CC(NC(=O)C(=O)OC(C)(C)C)c1cccc(Cl)c1)B(O)O` (some centres not stated) the entry was “Not Active”; with `O=C(CC(NC(=O)c1ccccc1)c1cccc(Cl)c1)N[C@@H](CC1CCCCC1)B(O)O` (some centres not stated), “Not Active”.
The same measure, in the same setting: then `CC(=O)NC(CC(=O)N[C@@H](CC(C)C)B(O)O)c1cccc(Cl)c1` (some centres not stated), with “Not Active”; and `COc1cccc(C(CC(=O)N[C@@H](Cc2ccccc2C)B(O)O)NC(=O)c2cccnc2)c1` (some centres not stated), with “Not Active”; and `COc1cccc(C(CC(=O)N[C@@H](CC(C)C)B(O)O)NC(=O)C(=O)OC(C)(C)C)c1` (some centres not stated), with “Not Active”.
The same measure, in the same setting: with `O=C(CC(NC(=O)c1cccnc1)c1cccc(Cl)c1)N[C@@H](CC1CCCCC1)B(O)O` (some centres not stated) the entry was “Not Active”; with `Cc1cccc(C[C@H](NC(=O)CC(NC(=O)c2ccccc2)c2cccc(Cl)c2)B(O)O)c1` (some centres not stated), “Not Active”.
In the case of `CC(C)C[C@H](NC(=O)CC(NC(=O)c1cccnc1)c1ccccc1Cl)B(O)O` (some centres not stated), the IC50 entry is on record as “Not Active”.
As for `CC(C)C[C@H](NC(=O)CC(NC(=O)c1cccnc1)c1cccc(F)c1)B(O)O` (some centres not stated), the IC50 entry is given as “Not Active”.

The same test, now with this note: read-out: IC50.
Turning to `CC(C)C[C@H](NC(=O)CC(NC(=O)c1cccnc1)c1cccc([N+](=O)[O-])c1)B(O)O` (some centres not stated), the half-inhibitory concentration (IC50) is 26.9 nM.
As for `COc1ccccc1C(CC(=O)N[C@@H](CC(C)C)B(O)O)NC(=O)c1cccnc1` (some centres not stated), the IC50 was 87 nM.
The same measure, in the same setting: then `Cc1cccc(C[C@H](NC(=O)CC(NC(=O)c2ccccc2)c2cccc(F)c2)B(O)O)c1` (some centres not stated), with 120 nM.
Still for that read-out and setting: then `Cc1ccccc1C(CC(=O)N[C@@H](CC(C)C)B(O)O)NC(=O)c1cccnc1` (some centres not stated), with 1250 nM; and `CC(C)C[C@H](NC(=O)CC(NC(=O)c1cnccn1)c1cccc(Cl)c1)B(O)O` (some centres not stated), with 97.7 nM; and `O=C(CC(NC(=O)c1ccccc1)c1cccc(Cl)c1)N[C@@H](Cc1ccc(F)cc1)B(O)O` (some centres not stated), with 194 nM.
On the same count and under the same terms, then `CCCC[C@H](NC(=O)CC(NC(=O)c1cccnc1)c1cccc(OC)c1)B(O)O` (some centres not stated), with 1480 nM.
Turning to `Cc1ccc(C(CC(=O)N[C@@H](CC(C)C)B(O)O)NC(=O)c2ccccc2)cc1` (some centres not stated), the IC50 is 26.3 nM.
Same read-out and setting: with `CC(C)C[C@H](NC(=O)CC(NC(=O)c1ccccc1)c1ccc(Cl)cc1)B(O)O` (some centres not stated) the figure was 20.8 nM.
With `CC(C)C[C@H](NC(=O)CC(NC(=O)c1cnccn1)c1cccc(F)c1)B(O)O` (some centres not stated), the IC50 is 269 nM.
The same measure, in the same setting: with `Cc1cccc(C(CC(=O)N[C@@H](CC(C)C)B(O)O)NC(=O)c2ccccc2)c1` (some centres not stated) the figure was 50.1 nM.
Still for that read-out and setting: then `CC(C)C[C@H](NC(=O)CC(NC(=O)C1CCCCC1)c1cccc(F)c1)B(O)O` (some centres not stated), with 33.1 nM.
On the same count and under the same terms, then `CC(C)C[C@H](NC(=O)CC(NC(=O)c1cccnc1)c1ccc([N+](=O)[O-])cc1)B(O)O` (some centres not stated), with 7300 nM; and `COc1cccc(C(CC(=O)N[C@@H](CC(C)C)B(O)O)NC(=O)c2cccnc2)c1` (some centres not stated), with 19 nM; and `CC(C)C[C@H](NC(=O)CC(NC(=O)c1ccc2ccccc2c1)c1cccc(Cl)c1)B(O)O` (some centres not stated), with 117 nM.
For `CC(C)C[C@H](NC(=O)CC(NC(=O)[C@H]1CCCc2ccccc21)c1cccc(Cl)c1)B(O)O` (some centres not stated), the IC50 was found to be 21.8 nM.
As to `O=C(CC(NC(=O)c1ccccc1)c1cccc(Cl)c1)N[C@@H](Cc1ccccc1F)B(O)O` (some centres not stated), the IC50 was determined as 371 nM.
Same read-out and setting: then `CC(C)C[C@H](NC(=O)CC(NC(=O)c1ccccc1)c1ccccc1)B(O)O` (some centres not stated), with 39.8 nM; and `CC(C)C[C@H](NC(=O)CC(NC(=O)c1ccccc1)c1cccc(Cl)c1)B(O)O` (some centres not stated), with 16.5 nM.
Still for that read-out and setting: with `COc1ccccc1C(CC(=O)N[C@@H](CC(C)C)B(O)O)NC(=O)c1ccccc1` (some centres not stated) the figure was 224 nM.
Consider `COc1cccc(C(CC(=O)N[C@@H](Cc2ccccc2)B(O)O)NC(=O)c2cccnc2)c1` (some centres not stated), for which the IC50 stood at 1090 nM.
